The source of these data is ChEMBL document CHEMBL4513216, “Probing the Open Global Health Chemical Diversity Library for Multistage-Active Starting Points for Next-Generation Antimalarials” (ACS Infect Dis, 2020).

This data set in a line: Toxicity liver stage against HepG2, at 10uM. It counts as cell-based. Also on record: test concentration 10 uM, cell line HepG2-A16-CD81EGFP. The conditions noted are these: human, HepG2-A16-CD81EGFP cells; read-out: INHIBITION
The procedure, abridged: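 Uninfected HepG2-A16-CD81EGFP cells, 3 × 10^3 per well, 1536-well, plated on prespotted compound at 10 μM final, parasite-free screening media added to match infected plates; puromycin 10 μM positive, DMSO 0.5% negative; run in parallel with 48 h PbLuc assay at 37 °C, 5% CO2; viability by CellTiter-Glo luminescence, normalized to controls.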
For `CCCc1cc(C(=O)NC(c2ccccc2)c2n[nH]c(C)n2)[nH]n1` (stereo not drawn), the cytotoxicity at 10 µM was 2.99%.

For the compound `O=C1OCCN1c1cccc(CNCc2cc(F)ccc2F)c1`, the cytotoxicity at 10 µM worked out at 25.3%. The value for `O=C(C1CCOCC1)N1CCOC(CC2CCCCC2)C1` (stereo not drawn) was -5.56%; that for `COCc1cccc(S(=O)(=O)NCc2cnn(C)c2C)c1` was -4.02%. As to `Cn1nnnc1SC1CCN(c2ccccc2Cl)C1=O` (stereo not drawn), the cytotoxicity at 10 µM came out at 5.12%. The result for `Cc1nn(C)cc1-c1cncn1CCN(C)C1CCCC1` reads -4.64%. The result for `Cc1ccc(-n2cc(C(=O)N3CCn4c(C)nnc4C3)nn2)cc1` reads -141%; that for `COCc1nn(C(C)C)c2c1CCN(Cc1cccs1)C2`, -9.55%; that for `CC(C(=O)NCc1ccnc(Oc2ccc(F)cc2)c1)n1cncn1` (stereo not drawn), -3.63%. The result for `CN(Cc1csc(-c2ccccc2)n1)C(=O)CCn1ccccc1=O` reads -2.84%. Consider `Cc1cnc(C(=O)N2CCCC(n3nc(C)nc3C)C2)cn1` (stereo not drawn), for which the cytotoxicity at 10 µM was -12%. Regarding `O=C(CO)N1CCN(C(=O)c2coc3ccccc23)CC1`, the cytotoxicity at 10 µM is 3.16%. The value for `Cc1ccc2[nH]c(-c3cn(C4CCNCC4)nn3)nc2c1C` was -4.92%; that for `CNC(=O)[C@@H](c1ccccc1)N1CCC[C@H]1C(=O)NCc1ccccn1` was 5.62%; that for `O=C(Cc1ccsc1)N1C[C@@H]2OCCN(CC3CCCO3)[C@@H]2C1` (stereo partly drawn) was -4.42%.

Take `Cc1nc(C)c(C(=O)Nc2ccc(-c3nnc(N(C)C)o3)cc2)o1`: the cytotoxicity at 10 µM stood at 1.87%. The result for `Cc1nnsc1C(=O)N1CCCCC1c1cc2nc(C)c(C)c(O)n2n1` (stereo not drawn) reads -5.93%; that for `Cc1ncsc1-c1nc(Cc2cccs2)nn1C1CCN(C)CC1`, -4.51%; that for `CC(C)N1CCC(Cc2cc(-c3cccc(C(=O)O)c3)ncn2)CC1`, -8.99%. The result for `COCCN1CCN(CCCS(=O)(=O)N(C)C)CC1C` (stereo not drawn) reads 3.54%; that for `Cc1ccc(C(=O)N(C)Cc2cscn2)c(=O)[nH]1`, -7.69%; that for `O=C(Nc1ccc(F)cc1)C1CNCCN1C(=O)CCO` (stereo not drawn), 1.93%. Regarding `CCOc1ccc(CN(CCC#N)CCN2CCOCC2)cc1OC`, the cytotoxicity at 10 µM was -9.98%. The value for `Cc1cccc(CN2CCC3(CC2)CC(Oc2cccnc2)C3)n1` was 12.7%; that for `Cc1[nH]ccc1C(=O)N1CCN(C)C2(CCC(=O)N(C)CC2)C1` (stereo not drawn) was 5.95%; that for `Cc1nc(Nc2ncccn2)cc(C2CCCN2C)n1` (stereo not drawn) was -16.5%. With `CCC(CNC(=O)CNC(C)=O)Oc1cccc(F)c1` (stereo not drawn), the cytotoxicity at 10 µM was -43.6%. The result for `O=c1[nH]nc(C2CC2)n1-c1cccc(Cl)c1` reads -3.11%; that for `CC(C)n1ccnc1C1CCN(C(=O)c2ccccc2)CC1`, -10.9%. The value for `c1cncc(Cc2nnc3n2CCN(CC2CCOC2)CC3)c1` (stereo not drawn) was -2.11%. Regarding `CCc1nc(CN2CCCCC2C(N)=O)cs1` (stereo not drawn), the cytotoxicity at 10 µM is -7.96%. The result for `O=C(NCCc1ccccc1)N1CCC(C2OCCO2)CC1` reads -46.5%; that for `Cc1ccsc1CN1CC[C@H]2OCC[C@@]2(C(=O)N2CCCO2)C1`, -4%. As to `C[C@H](O)CNc1cc(-c2ccncc2)ncn1`, the cytotoxicity at 10 µM was -11.1%.

In the case of `CS(=O)(=O)N1CCC(Oc2cnccn2)CC1`, the cytotoxicity at 10 µM was found to be 0.097%.

`Cc1ccc(N2CCCC(NCc3ccc(Cl)o3)C2)nn1` (stereo not drawn): the cytotoxicity at 10 µM was -6.83%.

For `CC(C)CN(CC(O)c1ccc(F)cc1)C(=O)c1cc[nH]n1` (stereo not drawn), the cytotoxicity at 10 µM is -5.71%.

Consider `CC(C)(C)CN[C@@H]1CO[C@H](CNC(=O)c2cccs2)[C@H]1O`, for which the cytotoxicity at 10 µM was -4.23%. Take `COCCNS(=O)(=O)c1ccc(CNc2ncccc2C#N)cc1`: the cytotoxicity at 10 µM came out at 6.47%. For the compound `NC(=O)NCC1CCCCN1C(=O)c1cccc(Cl)c1` (stereo not drawn), the cytotoxicity at 10 µM was -7.6%. The value for `CC(C)(C)c1nc(CN2CCC3(CCCO3)CCC2=O)no1` (stereo not drawn) was -4.57%; that for `O=C(CS(=O)(=O)Cc1cc(Cl)c2c(c1)OCO2)N1CCCC1` was -8.91%; that for `Cc1nnc(CN(Cc2ccc3c(c2)OCO3)C2CCCCC2)o1` was -6.14%. Regarding `O=C(C1=CCCC1)N1C[C@@H]2COC[C@]2(COc2cccnc2)C1`, the cytotoxicity at 10 µM was -5.38%. The result for `O=C1CC[C@H]2CN(C3CCOCC3)CC[C@H]2N1CCC1=CCCCC1` reads -4.76%; that for `Cc1ccc(CNCC2Cn3nncc3CO2)s1` (stereo not drawn), -99.4%. The result for `Cc1ccc(CC(=O)Nc2ccc(CS(C)(=O)=O)c(F)c2)cc1` reads -2.77%.

`OCC1(NCc2cnc(-c3ccccn3)s2)CCOCC1`: the cytotoxicity at 10 µM came to 9.32%.

Consider `Cc1ccc(F)cc1NC(=O)CNc1cccc2c1CCCC2`, for which the cytotoxicity at 10 µM is 4.33%.

`Cc1ncc2c(n1)CN(C=C1NN=C(c3occc3C)O1)CC2`: the cytotoxicity at 10 µM is -2.7%.

Take `Cn1cc(C(=O)N2CC[C@@H]3[C@@H]2CCN3c2ncc(F)cn2)cn1`: the cytotoxicity at 10 µM was determined as 13.8%.

For the compound `CC(C)N1[C@H](Cn2cncn2)C[C@@H]2CNCC[C@@H]21`, the cytotoxicity at 10 µM is 1.9%.

On to `O=C1CN(C(=O)CC2C(=O)NCCN2CC2CCCCC2)CCN1` (stereo not drawn), for which the cytotoxicity at 10 µM was -7.41%. The result for `O=C(NCc1nc[nH]n1)c1cc(COc2ccccc2F)[nH]n1` reads -3.58%; that for `O=C(Cn1ccnc1)N1CCCC(OCc2cccnc2)C1` (stereo not drawn), 2.03%; that for `CN(C)C(=O)CO[C@H]1CN(Cc2nccs2)[C@@H]2COC[C@H]12`, 5.08%. As to `Cc1noc(C(C)N2CCN(CCCN3CCCC3=O)CC2)n1` (stereo not drawn), the cytotoxicity at 10 µM is -2.73%. In the case of `CC(C)(C)OCCN(Cc1cccc(O)c1)C1CCC(O)CC1` (stereo not drawn), the cytotoxicity at 10 µM was determined as 8.22%.

Turning to `Cc1nc(-c2ccsc2)ccc1C(=O)NCCC1CCCO1` (stereo not drawn), the cytotoxicity at 10 µM was -9.75%. In the case of `CC/N=c1\nc(NCC)nc2n1C(O)(Nc1cccc(Cl)c1Cl)CS2` (stereo not drawn), the cytotoxicity at 10 µM came to 14.1%. The result for `CCC(CNC(=O)Nc1cnn(CC)c1)N1CCCC1` (stereo not drawn) reads -1.47%; that for `NC(=O)c1cc2c(nc1N1C[C@H]3OC(=O)N(C4CCCC4)[C@H]3C1)CCC2`, 2.24%.

For `Cc1cc(CN(C)C(=O)C(c2cccnc2)N2CCOCC2)n[nH]1` (stereo not drawn), the cytotoxicity at 10 µM is -52.7%. With `Cc1cnc(NCc2ccncc2)nc1-c1cnn(C)c1`, the cytotoxicity at 10 µM is 15.4%. The result for `NCc1n[nH]c(=O)n1-c1cccc(Cl)c1Cl` reads -0.994%; that for `CCCc1noc(CN2CCCC2c2c(C)nn(C)c2OC)n1` (stereo not drawn), 9.94%. `CC(=O)N1CC[C@H]2OCC[C@@]2(C(=O)NCCc2ccccn2)C1`: the cytotoxicity at 10 µM amounted to 6%.

Regarding `Cc1ccccc1CC1(C(=O)O)CCCN(c2ncccn2)C1` (stereo not drawn), the cytotoxicity at 10 µM amounted to 1.25%. Regarding `COCCN(Cc1ccncc1)C(=O)CCSCc1ccc(F)cc1`, the cytotoxicity at 10 µM came out at 0.807%.

As to `CSc1ncccc1C(=O)NC(C)c1cccc(N2CCOC2=O)c1` (stereo not drawn), the cytotoxicity at 10 µM is -9.05%.

In the case of `CCOc1ncnc2c1CCN(C(=O)c1cnccn1)CC2`, the cytotoxicity at 10 µM was -6.13%. With `OCc1c(Cl)ncn1-c1ccc(F)cc1`, the cytotoxicity at 10 µM is 6.61%. With `Cc1noc(NCc2ccc(F)cc2)n1`, the cytotoxicity at 10 µM was -5.92%. Regarding `COc1cc(C)c(CN2CCc3nc4ccsc4c(=O)n3CC2)cc1C`, the cytotoxicity at 10 µM is -15.7%. The value for `Cc1cc(NC(=O)NCc2ccccc2OC(F)F)n(C)n1` was 2.29%; that for `Cc1nnsc1-c1nnc2sc(C3CCC3)nn12` was -7.86%. The result for `CCc1nccn1C1CCCN(C(=O)c2cncn2-c2ccccc2)C1` (stereo not drawn) reads 5.62%; that for `Cc1ccsc1CN(C)C(=O)C1CCCN(C(N)=O)C1` (stereo not drawn), 5.09%; that for `CN1CCN(Cc2cccnc2)C(=O)C12CCN(Cc1ccco1)CC2`, -4.34%. In the case of `CNC(=O)CCN(C)CC1(c2ccc(Br)cc2)CC1`, the cytotoxicity at 10 µM was -12.5%. The result for `CC(C)(C)c1cnc(CN2CCCCC2Cn2cccn2)o1` (stereo not drawn) reads -7.85%; that for `CC(C)c1n[nH]c(C2CN(C(=O)c3csnn3)CCO2)n1` (stereo not drawn), -4.89%; that for `CS(=O)(=O)N1CCCCC1c1ccc(Nc2cnccn2)nc1` (stereo not drawn), 6.39%.

Consider `CCN(CC)C(=O)CN(C)CCn1nc2ccccn2c1=O`, for which the cytotoxicity at 10 µM is -149%. In the case of `CN1CCN(C(=O)c2cc(NC(=O)c3ccccc3)n(C)n2)CC1`, the cytotoxicity at 10 µM is 4.07%.

In the case of `CN(Cc1noc(C2CC2)n1)C1CCN(Cc2ccccc2C#N)C1` (stereo not drawn), the cytotoxicity at 10 µM was -7.8%.

For the compound `O=C(NCCNc1ncccn1)N1CCN(C2CCCC2)CC1`, the cytotoxicity at 10 µM is -10%.

For `CC(C)C[C@@H](C(N)=O)n1cc(-c2cncnc2)nn1`, the cytotoxicity at 10 µM came to 3.28%.

With `CN(CC1CCCCO1)S(=O)(=O)c1cccc(C(=O)N2CCOCC2)c1` (stereo not drawn), the cytotoxicity at 10 µM was -12.4%.

As to `Cc1nc(C)n(CC2CCCN2CC(=O)Nc2cc(C(C)C)no2)n1` (stereo not drawn), the cytotoxicity at 10 µM was -0.292%. In the case of `CC(=O)Nc1nc(CN(C)C2CCCN(c3cccnn3)C2)cs1` (stereo not drawn), the cytotoxicity at 10 µM is -11.1%. The value for `Cc1[nH]ccc1C(=O)NC1CCC(N2C(=O)CCC2=O)CC1` (stereo not drawn) was -3.81%; that for `CCc1ncnc(N2CCOCC2C(N)=O)c1F` (stereo not drawn) was -4.73%. The result for `Cc1nc[nH]c1-c1nccn1-c1cccc(CN2CCCC2)c1` reads 4.36%; that for `O=C(CCc1ccco1)N1CCC(Oc2ccccc2)(C(=O)O)CC1`, 1.46%; that for `Cc1csc2ncc(-c3ccnc(N4CCCN(C)CC4)n3)c(=O)n12`, -6.97%. The value for `N#Cc1cccc(CN2C[C@@H](F)[C@@H](OCc3nc4cnccc4[nH]3)C2)c1` was 3.62%.

As to `COc1ccc(N(C)C(=O)C2CN(C)CCO2)cc1Cl` (stereo not drawn), the cytotoxicity at 10 µM is -46.4%.
